Experimental findings from publication PMC7902087 (Bioorganic & medicinal chemistry, 2020) are described below.

Data set [1] relates to Hepatocellular carcinoma (HePG2). Description: In vitro antitumor MTT assay, HePG2. The data set is classed as cell-based, human.
Data set [2] relates to Human prostate cancer (PC3). Nature of the data set: In vitro antitumor MTT assay, PC3. The conditions noted are these: read-out: In vitro cytotoxicity IC50 PC3. The data set is classed as cell-based.
Data set [3] relates to Epitheliod Carcinoma Cervix cancer (Hela). Description: In vitro antitumor MTT assay, Hela. The conditions noted are these: read-out: In vitro cytotoxicity IC50 Hela.
The subject of data set [4] is Mammary gland Breast cancer (MCF-7). Description: In vitro antitumor MTT assay, MCF-7.
The subject of data set [5] is Staphylococcus aureus ATCC 29213. Nature of the data set: Minimal inhibitory concentration, S. aureus. The data set is classed as cell-based. The conditions noted are these: broth dilution, 37 °C 18 h.
In a further data set the test system is Bacillus cereus UW85. Description: Minimal inhibitory concentration, B. cereus. The data set is classed as cell-based. The conditions noted are these: broth dilution, 37 °C 18 h.
The subject of data set [6] is Pseudomonas aeruginosa PAO1. Nature of the data set: Minimal inhibitory concentration, P. aeruginosa. The data set is classed as cell-based. Particulars: broth dilution, 37 °C 18 h. Summed up:
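Broth microdilution with serial 1:1 dilutions of test compound in Mueller Hinton broth. Wells are inoculated with bacterial suspension at 5 × 10^6 CFU/ml, and ampicillin/clavulanic acid serves as the positive control. Plates incubate at 37 °C for 18 h. MIC is the lowest concentration with no visible growth.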

The next data set relates to Candida albicans CS351. Description: Minimal inhibitory concentration, C. albicans. The conditions noted are these: broth dilution, 37 °C 18 h. The data set is classed as cell-based.
Data set [7] concerns HePG2, MCF-7, Hela and PC3 cell lines. Description: In vitro antitumor MTT assay, range over the four cell lines. The data set is classed as cell-based. Particulars: Homo sapiens, read-out: IC50 range towards the four cell lines.
The test system of data set [8] is Human lung fibroblast (WI38) cell line. Description: In vitro cytotoxicity against human normal cells. The data set is classed as cell-based. The conditions noted are these: WI-38, read-out: IC50 against WI38 normal cells.
Data set [9] deals with MCF-7 cells. Nature of the data set: Cell cycle arrest analysis. The data set is classed as cell-based, human.
The test system of data set [10] is MCF-7 cells. Nature of the data set: Detection of apoptosis. Particulars: MCF-7, 24 h. The data set is classed as cell-based, human.
Where [11] appears, read: Homo sapiens, HepG2, read-out: In vitro cytotoxicity IC50 HePG2.
[12] abbreviates: Homo sapiens, MCF7, read-out: In vitro cytotoxicity IC50 MCF-7.
[13] abbreviates: read-out: In vitro cytotoxicity IC50 HePG2, MTT, Mean ± SD, n = 3.
[14] abbreviates: read-out: In vitro cytotoxicity IC50 MCF-7, MTT, Mean ± SD, n = 3.

Read-outs that look alike come from different tables or passages of the source. Bounds are passed on as bounds.

For `C/C(=N\N=C\c1cccc(Cl)c1)c1cc2ccccc2o1` [Compound 23, (E)-1-(1-(benzofuran-2-yl)ethylidene)-2-((E)-3-chlorobenzylidene)hydrazine], the half-maximal inhibitory concentration (IC50) in [1] (setting [11]) was 86.5 ± 4.3 µM; in [2] (Homo sapiens), 91.8 ± 4.9 µM; in data set [3] (Homo sapiens, HeLa) it was above 100 µM; in data set [4] (setting [12]) it was above 100 µM.

On to “(E)-3-(benzofuran-2-yl)-3-hydroxy-2-((E)-(2-methylphenyl) diazenyl)acrylaldehyde [Compound 17]”, for which the IC50 was 72.4 ± 3.5 µM in data set [1] (setting [13]); 77.6 ± 4.3 µM in data set [2] (MTT, Mean ± SD, n = 3); 75 ± 4.2 µM in [3] (MTT, Mean ± SD, n = 3); 83.6 ± 4.3 µM in [4] (setting [14]). In addition, the “Minimal inhibitory concentration S. aureus” value in [5] came out at 8 µg/mL. The “Minimal inhibitory concentration B. cereus” value in the data set on Bacillus cereus UW85 is 256 µg/mL. Also, the “Minimal inhibitory concentration P. aeruginosa” value in data set [6] was 512 µg/mL. In addition, the “Minimal inhibitory concentration C. albicans” value in the data set on Candida albicans CS351 is 512 µg/mL.

For `C/C(=N\Nc1nc(C)cs1)c1cc2ccccc2o1` [Compound 11, (E)-2-(2-(1-(benzofuran-2-yl)ethylidene)hydrazineyl)-4-methylthiazole], the IC50 in data set [7] lay within 4 to 8.99 µM.

`COc1ccc(/N=N/C(C=O)=C(/O)c2cc3ccccc3o2)cc1` [Compound 13, (E)-3-(benzofuran-2-yl)-3-hydroxy-2-((E)-(4-methoxyphenyl)diazenyl)acrylaldehyde]: the IC50 in data set [8] stood at 83.5 µM.

For “(E)-2-(2-(1-(benzofuran-2-yl)ethylidene)hydrazineyl)-4-(benzofuran-5-yl)thiazole [Compound 10]”, the IC50 was found to be 21.2 ± 1.8 µM in data set [1] (setting [13]); 34.2 ± 2.6 µM in data set [2] (MTT, Mean ± SD, n = 3); 24.1 ± 2.1 µM in data set [3] (MTT, Mean ± SD, n = 3); 25.6 ± 2.2 µM in data set [4] (setting [14]).

As for `C/C(=N\Nc1nc(-c2ccccc2)cs1)c1cc2ccccc2o1` [Compound 8, (E)-2-(2-(1-(benzofuran-2-yl)ethylidene)hydrazinyl)-4-(4-phenyl)thiazole], in the data set with MCF-7 cells [9], the Cell cycle comment result was “pre-G1 apoptosis and cell growth arrest at G2/M”. Also, the “late apoptotic induction compared to control cells” value in the data set with MCF-7 cells [10] is listed as 98 fold. Further, in data set [7], the half-inhibitory concentration (IC50) lay in the range of 8.49 to 16.7 µM.

For `CCOC(=O)Cc1csc(N/N=C(\C)c2cc3ccccc3o2)n1` [Compound 9, Ethyl (E)-2-(2-(2-(1-(benzofuran-2-yl)ethylidene)hydrazineyl)thiazol-4-yl)acetate], the Cell cycle comment entry in the data set with MCF-7 cells [9] was “pre-G1 apoptosis and cell growth arrest at G2/M”. Moreover, the “late apoptotic induction compared to control cells” value in the data set with MCF-7 cells [10] was 54 fold. The compound further had a late apoptotic induction in the data set on MCF-7 cells [10] (control 0.15%) of 8.1%. Besides, in data set [7], the 50% inhibitory concentration (IC50) fell in the range of 6.55 to 13.1 µM.

As to `COc1cccc2c1C(=O)c1c(O)c3c(c(O)c1C2=O)C[C@@](O)(C(=O)CO)C[C@@H]3O[C@H]1C[C@H](N)[C@H](O)[C@H](C)O1` [DOX, doxorubicin, reference compound], in data set [7], the IC50 was in the range of 4.17 to 8.87 µM.

As for `C/C(=N\N=C\c1ccc([N+](=O)[O-])cc1)c1cc2ccccc2o1` [Compound 22, (E)-1-(1-(benzofuran-2-yl)ethylidene)-2-((E)-4-nitrobenzylidene) hydrazine], the 50% inhibitory concentration (IC50) was 77.4 ± 3.9 µM in [1] (setting [11]); above 100 µM in [2] (Homo sapiens); above 100 µM in [3] (Homo sapiens, HeLa); 88.5 ± 4.6 µM in data set [4] (setting [12]).

As for “(E)-3-(benzofuran-2-yl)-3-hydroxy-2-((E)-(3-methylphenyl) diazenyl)acrylaldehyde [Compound 16]”, the IC50 in data set [1] (setting [13]) amounted to 52.3 ± 3.1 µM; in data set [2] (MTT, Mean ± SD, n = 3) it was 63.3 ± 3.9 µM; in [3] (MTT, Mean ± SD, n = 3), 69.4 ± 4 µM; in [4] (setting [14]), 66.2 ± 3.9 µM. Moreover, the “Minimal inhibitory concentration S. aureus” value in [5] was 64 µg/mL. For the same compound, the “Minimal inhibitory concentration B. cereus” value with Bacillus cereus UW85 worked out at 128 µg/mL.
